Experimental data: ChEMBL document CHEMBL4364248, “Discovery of 1,2,4-oxadiazole-Containing hydroxamic acid derivatives as histone deacetylase inhibitors potential application in cancer therapy” (Eur J Med Chem, 2019)

Assays:
JeKo-1 [1] = assay: Antiproliferative activity against human JeKo1 cells after 72 hrs by MTT assay; type: functional, cell-based; settings: JeKo-1, 72 h
JeKo-1 [2] = assay: Cell cycle arrest in human JeKo1 cells assessed as accumulation at S phase at 1000 nM after 24 hrs by propidium iodide staining based flow cytometric analysis (reference value: 26.13 %); type: functional
MDA-MB-231 = assay: Antiproliferative activity against human MDA-MB-231 cells after 72 hrs by MTT assay; type: functional, cell-based; settings: MDA-MB-231, 72 h
HepG2 = assay: Antiproliferative activity against human HepG2 cells after 72 hrs by MTT assay; type: functional, cell-based; settings: HepG2, 72 h
MCF7 = assay: Antiproliferative activity against human MCF7 cells after 72 hrs by MTT assay; type: functional, cell-based; settings: MCF7, 72 h
[3] = target: Histone deacetylase 3/Nuclear receptor corepressor 2 (HDAC3/NCoR2) (Homo sapiens, UniProt O15379); assay: Inhibition of human recombinant full length C-terminal His-tagged HDAC3 (1 to 428 residues)/N-terminal GST-tagged NCOR2 (395 to 489 residues) expressed in Sf9 cells using Ac-peptide-AMC as substrate after 1 hr by fluorescence assay
Histone deacetylase 11 = Histone deacetylase 11 (Homo sapiens, UniProt Q96DB2); assay: Inhibition of recombinant full length human HDAC11 expressed in baculovirus infected Sf9 cells using Ac-peptide-AMC as substrate after 1 hr by fluorescence assay
HCT-116 = assay: Antiproliferative activity against human HCT116 cells after 72 hrs by MTT assay; type: functional, cell-based; settings: HCT-116, 72 h
[4] = Toxicity in NOD/SCID mouse xenografted with human Daudi cells assessed as organ damage at 20 mg/kg, po treated on day 1,3 and 5 per week and measured for every 2 days by H and E staining based assay; type: organism-based; settings: in vivo, 48 h
How it was run: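 Female NOD/SCID mice (5–6 weeks) bearing s.c. Daudi xenografts, six per group. Dosing was 10 mg/kg i.v. or 20 mg/kg p.o. in 8% HP-β-CD on days 1, 3 and 5 weekly. Behaviour was observed, and organ tissues were collected at sacrifice for H&E staining.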

[5] = Antiproliferative activity against human ARD cells after 72 hrs by MTT assay; type: functional, cell-based
Raji = assay: Antiproliferative activity against human Raji cells after 72 hrs by MTT assay; type: functional, cell-based
JeKo-1 [6] = assay: Induction of apoptosis in human JeKo1 cells assessed as necrotic cells at 10 nM after 48 hrs by annexin V-FITC/propidium iodide staining-based flow cytometric method (reference value: 2.03 %); type: functional
How it was run: (§1)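 Jeko-1 cells were grown in RPMI-1640 with 10% FBS at 37 °C under 5% CO2. They were exposed to 0, 10, 100 or 1000 nM for 48 h, then apoptosis induction was analysed.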

[7] = target: T1, Protein deacetylase HDAC6 (Homo sapiens) (UniProt Q9UBN7); assay: Inhibition of HDAC6 in human MM1S cells assessed as increase in alpha tubulin acetylation after 6 hrs by Western blot analysis; type: cell-based
T1 sequence (whole entry): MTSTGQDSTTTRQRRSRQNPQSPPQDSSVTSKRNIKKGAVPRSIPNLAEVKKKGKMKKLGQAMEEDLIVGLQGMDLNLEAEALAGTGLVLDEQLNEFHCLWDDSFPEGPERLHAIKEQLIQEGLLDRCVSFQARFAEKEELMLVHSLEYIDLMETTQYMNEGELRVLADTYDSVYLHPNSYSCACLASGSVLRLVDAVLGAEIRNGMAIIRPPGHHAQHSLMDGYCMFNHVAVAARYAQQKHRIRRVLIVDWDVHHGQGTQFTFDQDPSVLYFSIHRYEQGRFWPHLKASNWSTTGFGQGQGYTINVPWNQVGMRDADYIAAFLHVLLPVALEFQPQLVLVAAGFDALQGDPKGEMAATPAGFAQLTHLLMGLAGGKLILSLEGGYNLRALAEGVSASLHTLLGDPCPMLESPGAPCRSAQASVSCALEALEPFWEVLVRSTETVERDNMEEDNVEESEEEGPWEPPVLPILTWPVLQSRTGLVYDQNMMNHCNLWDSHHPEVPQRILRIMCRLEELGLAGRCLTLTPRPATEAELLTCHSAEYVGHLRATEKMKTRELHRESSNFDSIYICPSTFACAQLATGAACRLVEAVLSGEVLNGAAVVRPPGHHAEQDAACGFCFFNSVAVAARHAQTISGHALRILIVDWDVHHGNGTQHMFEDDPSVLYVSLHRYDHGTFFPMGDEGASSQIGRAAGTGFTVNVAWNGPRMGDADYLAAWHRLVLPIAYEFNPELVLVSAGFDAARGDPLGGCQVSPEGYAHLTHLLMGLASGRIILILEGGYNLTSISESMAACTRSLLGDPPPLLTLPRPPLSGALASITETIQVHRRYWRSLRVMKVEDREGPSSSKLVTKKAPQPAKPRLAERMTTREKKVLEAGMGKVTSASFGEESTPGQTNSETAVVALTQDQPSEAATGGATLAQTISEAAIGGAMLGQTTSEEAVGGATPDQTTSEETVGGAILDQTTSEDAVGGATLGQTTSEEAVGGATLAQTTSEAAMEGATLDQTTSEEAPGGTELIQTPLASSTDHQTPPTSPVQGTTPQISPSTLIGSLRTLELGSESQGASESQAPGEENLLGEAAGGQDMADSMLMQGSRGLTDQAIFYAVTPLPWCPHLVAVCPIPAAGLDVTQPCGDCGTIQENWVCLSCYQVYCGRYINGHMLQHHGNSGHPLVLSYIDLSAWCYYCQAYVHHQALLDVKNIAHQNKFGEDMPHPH

[8] = target: T1, Protein deacetylase HDAC6 (Homo sapiens); assay: Inhibition of recombinant full length HDAC6 (unknown origin) using Ac-peptide-AMC as substrate at 100 nM after 1 hr by fluorescence assay relative to control
How it was run: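 Full-length recombinant HDAC1 or HDAC6 was incubated with compound, trypsin and Ac-peptide-AMC substrate for 1 h at room temperature. Fluorescence was read at ex 355/em 460 nm. Inhibition was calculated against the DMSO vehicle control.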

[9] = Volume of distribution at steady state in Sprague-Dawley rat at 5 mg/kg, iv measured upto 24 hrs by LC-MS/MS analysis; type: ADME, organism-based; settings: in vivo, read-out: Vdss
How it was run: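 SD rats (200-250 g), six per time point, given 5 mg/kg as a tail-vein bolus or orally. Blood was taken by cardiac puncture before dosing and at 5, 15, 30, 45 min and 1, 2, 4, 6, 8, 10, 12 and 24 h. Plasma was spun at 4000 g for 15 min at 4 °C and stored at -80 °C. Analysis was LC-MS/MS with multiple-reaction monitoring, followed by noncompartmental analysis.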

Histone deacetylase 8 = Histone deacetylase 8 (Homo sapiens, UniProt Q9BY41); assay: Inhibition of recombinant full length C-terminal His-tagged human HDAC8 expressed in baculovirus infected in Sf9 cells using Ac-peptide-AMC as substrate after 1 hr by fluorescence assay
JeKo-1 [10] = assay: Induction of apoptosis in human JeKo1 cells assessed as necrotic cells at 100 nM after 48 hrs by annexin V-FITC/propidium iodide staining-based flow cytometric method (reference value: 2.03 %); type: functional; how it was run: as §1

Chain of Histone deacetylase 3/Nuclear receptor corepressor 2 (HDAC3/NCoR2) (O15379 whole entry, the tested form may be a part): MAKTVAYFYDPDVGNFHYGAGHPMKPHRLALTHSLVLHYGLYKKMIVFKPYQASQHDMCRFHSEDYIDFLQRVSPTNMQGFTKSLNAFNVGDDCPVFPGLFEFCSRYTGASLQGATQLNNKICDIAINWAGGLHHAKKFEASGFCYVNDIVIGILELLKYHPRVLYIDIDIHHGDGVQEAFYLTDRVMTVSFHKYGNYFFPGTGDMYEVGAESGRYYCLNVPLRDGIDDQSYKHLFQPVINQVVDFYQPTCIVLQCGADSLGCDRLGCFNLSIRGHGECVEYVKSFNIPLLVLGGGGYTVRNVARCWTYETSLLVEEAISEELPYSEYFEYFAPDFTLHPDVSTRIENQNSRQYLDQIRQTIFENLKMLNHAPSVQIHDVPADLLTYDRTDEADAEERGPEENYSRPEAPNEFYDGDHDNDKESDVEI
Chain of Histone deacetylase 3/Nuclear receptor corepressor 2 (HDAC3/NCoR2) (Q9Y618 whole entry, further chain, the tested form may be a part): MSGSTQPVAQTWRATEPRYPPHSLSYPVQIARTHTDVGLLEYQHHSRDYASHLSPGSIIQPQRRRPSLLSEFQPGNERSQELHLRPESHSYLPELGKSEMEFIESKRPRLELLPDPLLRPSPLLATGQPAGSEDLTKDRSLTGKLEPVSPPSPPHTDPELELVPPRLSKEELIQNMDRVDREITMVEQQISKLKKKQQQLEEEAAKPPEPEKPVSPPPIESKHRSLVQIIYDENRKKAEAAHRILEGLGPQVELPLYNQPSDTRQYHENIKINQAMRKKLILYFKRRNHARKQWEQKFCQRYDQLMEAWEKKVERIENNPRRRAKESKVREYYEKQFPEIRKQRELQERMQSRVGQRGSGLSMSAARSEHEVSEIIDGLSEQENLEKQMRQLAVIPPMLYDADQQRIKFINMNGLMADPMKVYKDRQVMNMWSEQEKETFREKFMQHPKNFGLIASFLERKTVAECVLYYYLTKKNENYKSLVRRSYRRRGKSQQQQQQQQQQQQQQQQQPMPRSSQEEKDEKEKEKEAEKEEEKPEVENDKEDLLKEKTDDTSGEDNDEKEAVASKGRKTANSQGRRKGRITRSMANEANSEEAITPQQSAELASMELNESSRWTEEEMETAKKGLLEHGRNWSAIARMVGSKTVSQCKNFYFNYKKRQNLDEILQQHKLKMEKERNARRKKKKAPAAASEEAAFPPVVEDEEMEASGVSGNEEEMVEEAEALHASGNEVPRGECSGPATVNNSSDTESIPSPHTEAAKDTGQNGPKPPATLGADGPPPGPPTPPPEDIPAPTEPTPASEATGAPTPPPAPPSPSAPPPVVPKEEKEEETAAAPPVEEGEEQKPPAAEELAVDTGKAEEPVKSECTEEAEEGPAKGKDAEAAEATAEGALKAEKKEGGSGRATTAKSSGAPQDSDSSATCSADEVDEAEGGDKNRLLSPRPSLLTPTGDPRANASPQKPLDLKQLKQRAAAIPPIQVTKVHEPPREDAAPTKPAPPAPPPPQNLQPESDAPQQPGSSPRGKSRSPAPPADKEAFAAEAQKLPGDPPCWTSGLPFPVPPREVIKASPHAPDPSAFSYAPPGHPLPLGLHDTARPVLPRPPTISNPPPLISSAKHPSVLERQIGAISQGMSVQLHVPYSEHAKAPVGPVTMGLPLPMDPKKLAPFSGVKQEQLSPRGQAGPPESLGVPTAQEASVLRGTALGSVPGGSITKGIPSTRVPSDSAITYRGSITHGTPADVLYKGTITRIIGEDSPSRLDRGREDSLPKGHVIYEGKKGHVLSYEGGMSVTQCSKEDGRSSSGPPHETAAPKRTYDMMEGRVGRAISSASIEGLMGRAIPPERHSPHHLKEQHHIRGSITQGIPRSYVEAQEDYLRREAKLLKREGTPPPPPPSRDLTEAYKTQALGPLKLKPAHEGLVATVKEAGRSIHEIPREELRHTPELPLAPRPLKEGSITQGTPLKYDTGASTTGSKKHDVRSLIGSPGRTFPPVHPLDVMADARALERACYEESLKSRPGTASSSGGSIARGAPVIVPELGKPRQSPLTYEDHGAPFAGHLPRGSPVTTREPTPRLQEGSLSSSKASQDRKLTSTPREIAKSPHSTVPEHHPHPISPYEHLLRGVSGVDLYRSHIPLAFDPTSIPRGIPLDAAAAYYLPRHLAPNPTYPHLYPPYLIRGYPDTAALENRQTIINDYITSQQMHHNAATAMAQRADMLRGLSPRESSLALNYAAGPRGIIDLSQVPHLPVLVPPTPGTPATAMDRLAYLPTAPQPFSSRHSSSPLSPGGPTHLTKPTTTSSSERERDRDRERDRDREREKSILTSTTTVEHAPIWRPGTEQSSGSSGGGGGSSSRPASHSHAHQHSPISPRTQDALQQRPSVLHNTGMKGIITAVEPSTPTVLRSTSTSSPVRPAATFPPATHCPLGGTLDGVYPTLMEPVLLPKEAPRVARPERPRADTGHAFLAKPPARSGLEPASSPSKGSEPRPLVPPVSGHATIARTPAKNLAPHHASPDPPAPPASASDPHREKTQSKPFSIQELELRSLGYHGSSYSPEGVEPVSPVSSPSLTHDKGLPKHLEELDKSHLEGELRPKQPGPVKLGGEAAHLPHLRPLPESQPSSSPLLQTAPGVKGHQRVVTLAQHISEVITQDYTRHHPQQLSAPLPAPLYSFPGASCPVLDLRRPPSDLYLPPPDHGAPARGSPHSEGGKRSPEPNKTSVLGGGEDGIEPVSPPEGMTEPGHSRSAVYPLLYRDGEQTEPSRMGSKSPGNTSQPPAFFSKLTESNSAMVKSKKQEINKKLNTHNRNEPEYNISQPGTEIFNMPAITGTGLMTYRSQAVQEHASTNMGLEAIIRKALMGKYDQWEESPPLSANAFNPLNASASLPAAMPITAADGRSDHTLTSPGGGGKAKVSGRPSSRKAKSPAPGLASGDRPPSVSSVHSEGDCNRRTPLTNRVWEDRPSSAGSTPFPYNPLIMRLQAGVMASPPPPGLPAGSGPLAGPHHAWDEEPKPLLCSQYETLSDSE
Chain of Histone deacetylase 11 (Q96DB2 whole entry): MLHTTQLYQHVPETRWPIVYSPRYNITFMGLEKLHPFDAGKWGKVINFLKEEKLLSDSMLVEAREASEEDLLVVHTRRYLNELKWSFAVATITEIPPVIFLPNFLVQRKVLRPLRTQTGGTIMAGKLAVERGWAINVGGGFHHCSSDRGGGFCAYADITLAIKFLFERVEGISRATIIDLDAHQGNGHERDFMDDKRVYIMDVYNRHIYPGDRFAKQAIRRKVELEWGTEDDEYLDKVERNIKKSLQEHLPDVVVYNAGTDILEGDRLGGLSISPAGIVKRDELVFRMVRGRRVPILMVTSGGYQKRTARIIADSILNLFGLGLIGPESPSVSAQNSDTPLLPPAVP
Chain of Histone deacetylase 8 (Q9BY41 whole entry): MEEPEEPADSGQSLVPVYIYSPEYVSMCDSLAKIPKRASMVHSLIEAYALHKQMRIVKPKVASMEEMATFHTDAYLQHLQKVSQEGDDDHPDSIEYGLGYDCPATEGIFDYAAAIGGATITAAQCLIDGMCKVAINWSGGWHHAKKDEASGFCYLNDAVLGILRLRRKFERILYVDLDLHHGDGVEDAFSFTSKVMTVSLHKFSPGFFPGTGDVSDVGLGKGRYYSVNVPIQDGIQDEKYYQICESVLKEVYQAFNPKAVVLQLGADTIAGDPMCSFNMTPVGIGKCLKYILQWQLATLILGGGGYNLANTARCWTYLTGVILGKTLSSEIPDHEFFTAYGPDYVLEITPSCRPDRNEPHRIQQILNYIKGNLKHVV

IC50 (MDA-MB-231): 25.6 nM
IC50 (HepG2): 13 nM
IC50 (MCF7): 14.4 nM
IC50 [3]: 3 nM
IC50 (Histone deacetylase 11): > 10000 nM
IC50 (HCT-116): 16 nM
IC50 (Raji): 12.1 nM
inhibition [7]: Dose-dependent effect
inhibition [8]: 71%
Vd [9]: 6.33 L/kg
IC50 (Histone deacetylase 8): 260 nM
SMILES: Cc1ccc(CN2CCC(c3noc(CN(C)c4ncc(C(=O)NO)cn4)n3)CC2)cc1
IC50 (JeKo-1 [1]): 7.2 nM
Activity (JeKo-1 [2]): 12.82%
Activity [4]: Non-Toxic
IC50 [5]: 44.9 nM
Activity (JeKo-1 [6]): 0.39%
Activity (JeKo-1 [10]): 0.061%
